Our source for the inhibition and Ki values is ChEMBL document CHEMBL1828538, “Synthesis and pharmacological evaluation of indole-based sigma receptor ligands” (Eur J Med Chem, 2011).

Activity calls are given as the source filed them. The calls are words filed in the database; no cut-off is given here.

Experiment [1] in a line: Displacement of radioligand from adrenergic beta1 receptor assessed as 50% receptor inhibition at 10^-7 M. The method, boiled down: (§1)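 Part of a contracted (NovaScreen) panel of 64 radioligand/enzyme assays, with the test compound run at 10⁻⁵ M and 10⁻⁷ M. Each assay was scored by whether radioligand displacement exceeded 50% at each concentration.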
A short description of experiment [2]: Displacement of radioligand from muscarinic receptor assessed as 50% receptor inhibition at 10^-7 M. Put shortly: as §1
Experiment [3] deals with Histamine H1 receptor (Homo sapiens) (UniProt P35367). The experiment is described as follows: Displacement of radioligand from histamine H1 receptor assessed as 50% receptor inhibition at 10^-5 M. Put shortly: as §1
Sequence of Histamine H1 receptor (Homo sapiens) (P35367 whole entry): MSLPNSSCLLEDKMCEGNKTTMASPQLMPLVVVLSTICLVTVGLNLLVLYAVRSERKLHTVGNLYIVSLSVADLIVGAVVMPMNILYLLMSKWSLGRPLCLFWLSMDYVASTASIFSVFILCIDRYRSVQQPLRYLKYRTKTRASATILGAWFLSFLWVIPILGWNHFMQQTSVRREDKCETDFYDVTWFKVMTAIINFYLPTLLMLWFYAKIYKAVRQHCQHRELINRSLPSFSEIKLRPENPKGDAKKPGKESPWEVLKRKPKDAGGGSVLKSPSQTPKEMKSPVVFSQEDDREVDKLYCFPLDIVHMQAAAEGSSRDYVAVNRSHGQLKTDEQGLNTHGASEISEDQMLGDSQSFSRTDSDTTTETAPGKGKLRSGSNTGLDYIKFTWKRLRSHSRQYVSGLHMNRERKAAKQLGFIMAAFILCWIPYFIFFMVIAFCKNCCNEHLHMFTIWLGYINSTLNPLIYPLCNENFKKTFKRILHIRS
Experiment [4] addresses T1, Muscarinic acetylcholine receptor M1 (Homo sapiens) (UniProt P11229).
T1 sequence (whole entry): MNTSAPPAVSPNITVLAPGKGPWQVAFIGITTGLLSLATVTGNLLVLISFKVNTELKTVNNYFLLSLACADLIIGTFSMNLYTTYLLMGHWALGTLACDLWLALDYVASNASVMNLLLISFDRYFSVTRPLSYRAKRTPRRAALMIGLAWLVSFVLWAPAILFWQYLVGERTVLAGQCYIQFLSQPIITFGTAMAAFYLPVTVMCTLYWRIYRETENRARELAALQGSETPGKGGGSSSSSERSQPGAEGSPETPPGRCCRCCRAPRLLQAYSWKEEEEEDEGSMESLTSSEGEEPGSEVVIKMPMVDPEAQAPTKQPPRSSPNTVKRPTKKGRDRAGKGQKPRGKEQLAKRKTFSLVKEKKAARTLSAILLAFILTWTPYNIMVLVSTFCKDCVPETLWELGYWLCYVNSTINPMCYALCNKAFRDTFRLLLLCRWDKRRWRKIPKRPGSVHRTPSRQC
The experiment in a line: Displacement of radioligand from muscarinic M1 receptor assessed as 50% receptor inhibition at 10^-7 M. The method, boiled down:
as §1

The target in experiment [5] is T2, Muscarinic acetylcholine receptor M2 (Homo sapiens) (UniProt P08172).
T2 sequence (whole entry): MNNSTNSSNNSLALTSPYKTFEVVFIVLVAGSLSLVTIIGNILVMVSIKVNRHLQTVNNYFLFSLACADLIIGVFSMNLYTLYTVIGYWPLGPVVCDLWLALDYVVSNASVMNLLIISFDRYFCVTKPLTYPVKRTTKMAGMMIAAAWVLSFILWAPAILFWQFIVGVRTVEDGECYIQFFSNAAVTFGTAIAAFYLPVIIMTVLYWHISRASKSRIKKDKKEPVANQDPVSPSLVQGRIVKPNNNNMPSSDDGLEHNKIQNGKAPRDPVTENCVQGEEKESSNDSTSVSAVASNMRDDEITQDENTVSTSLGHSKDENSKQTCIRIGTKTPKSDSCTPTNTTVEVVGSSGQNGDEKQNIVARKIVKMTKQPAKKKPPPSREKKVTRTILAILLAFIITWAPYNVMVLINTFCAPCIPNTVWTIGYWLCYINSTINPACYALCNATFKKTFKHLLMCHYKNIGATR
The experiment is described as follows: Displacement of radioligand from muscarinic M2 receptor assessed as 50% receptor inhibition at 10^-7 M. Put shortly: as §1

Experiment [6] addresses T2, Muscarinic acetylcholine receptor M2 (Homo sapiens). The experiment is described as follows: Displacement of radioligand from muscarinic M2 receptor assessed as 50% receptor inhibition at 10^-5 M. Put shortly: as §1
A short description of experiment [7]: Displacement of radioligand from adrenergic alpha1 receptor assessed as 50% receptor inhibition at 10^-7 M. The method, boiled down: as §1
For experiment [8], the target named is T3, Substance-K receptor (Homo sapiens) (UniProt P21452).
T3 sequence (whole entry): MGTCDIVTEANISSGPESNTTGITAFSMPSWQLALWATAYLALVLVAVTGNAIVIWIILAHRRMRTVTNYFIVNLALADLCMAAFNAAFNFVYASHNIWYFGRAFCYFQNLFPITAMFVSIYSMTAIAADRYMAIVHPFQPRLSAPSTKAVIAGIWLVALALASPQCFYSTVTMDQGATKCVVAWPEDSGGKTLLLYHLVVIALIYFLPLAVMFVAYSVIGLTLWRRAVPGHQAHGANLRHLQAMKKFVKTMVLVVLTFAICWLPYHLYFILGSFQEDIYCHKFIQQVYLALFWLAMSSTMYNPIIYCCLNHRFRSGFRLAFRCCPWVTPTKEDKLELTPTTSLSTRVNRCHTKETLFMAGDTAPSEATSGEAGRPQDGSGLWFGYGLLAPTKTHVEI
The experiment in a line: Displacement of radioligand from neurokinin NK2 receptor assessed as 50% receptor inhibition at 10^-7 M. The method, boiled down:
as §1

Experiment [9] addresses Cannabinoid receptor 1 (Homo sapiens) (UniProt P21554). The experiment is described as follows: Displacement of radioligand from cannabinoid CB1 receptor assessed as 50% receptor inhibition at 10^-5 M. The method, boiled down:
as §1

In experiment [10] the target is T3, Substance-K receptor (Homo sapiens). The experiment in a line: Displacement of radioligand from neurokinin NK2 receptor assessed as 50% receptor inhibition at 10^-5 M. Put shortly: as §1
In experiment [11] the target is Sodium-dependent serotonin transporter (Homo sapiens, UniProt P31645). The experiment is described as follows: Displacement of [125I]RTI-55 from human SERT expressed in HEK293 cells. It counts as cell-based.
Sequence of Sodium-dependent serotonin transporter (P31645 whole entry): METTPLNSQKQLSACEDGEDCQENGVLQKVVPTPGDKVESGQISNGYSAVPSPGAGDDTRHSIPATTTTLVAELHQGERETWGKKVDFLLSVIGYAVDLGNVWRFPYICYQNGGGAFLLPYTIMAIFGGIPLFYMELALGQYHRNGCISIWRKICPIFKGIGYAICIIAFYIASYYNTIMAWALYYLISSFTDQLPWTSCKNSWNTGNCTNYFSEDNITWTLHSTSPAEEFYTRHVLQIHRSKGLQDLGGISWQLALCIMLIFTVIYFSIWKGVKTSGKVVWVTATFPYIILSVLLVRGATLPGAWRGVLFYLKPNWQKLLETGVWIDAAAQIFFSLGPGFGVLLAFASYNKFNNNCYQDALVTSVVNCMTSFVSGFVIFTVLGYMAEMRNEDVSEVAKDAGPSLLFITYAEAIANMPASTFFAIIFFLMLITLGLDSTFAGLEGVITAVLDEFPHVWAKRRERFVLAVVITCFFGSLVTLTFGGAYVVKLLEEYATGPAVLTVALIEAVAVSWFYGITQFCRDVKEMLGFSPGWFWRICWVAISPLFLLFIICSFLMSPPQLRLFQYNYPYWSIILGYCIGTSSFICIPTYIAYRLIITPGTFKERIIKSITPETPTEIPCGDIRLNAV
Experiment [12] can be described thus: Displacement of radioligand from adrenergic alpha1 receptor assessed as 50% receptor inhibition at 10^-5 M. Put shortly: as §1
The nature of experiment [13]: Displacement of radioligand from adrenergic alpha2 receptor assessed as 50% receptor inhibition at 10^-7 M. The method, boiled down:
as §1

For experiment [14], the target named is Sodium-dependent dopamine transporter (Homo sapiens, UniProt Q01959). The experiment in a line: Displacement of [125I]RTI-55 from human DAT expressed in HEK293 cells. It counts as cell-based. Put shortly: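 Nonspecific binding was defined with 5 μM mazindol. Ki was determined under standard conditions and reported as mean ± SEM of replicate assays. A value >10000 nM means less than 30% radioligand displacement at that concentration.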
Sequence of Sodium-dependent dopamine transporter (Q01959 whole entry): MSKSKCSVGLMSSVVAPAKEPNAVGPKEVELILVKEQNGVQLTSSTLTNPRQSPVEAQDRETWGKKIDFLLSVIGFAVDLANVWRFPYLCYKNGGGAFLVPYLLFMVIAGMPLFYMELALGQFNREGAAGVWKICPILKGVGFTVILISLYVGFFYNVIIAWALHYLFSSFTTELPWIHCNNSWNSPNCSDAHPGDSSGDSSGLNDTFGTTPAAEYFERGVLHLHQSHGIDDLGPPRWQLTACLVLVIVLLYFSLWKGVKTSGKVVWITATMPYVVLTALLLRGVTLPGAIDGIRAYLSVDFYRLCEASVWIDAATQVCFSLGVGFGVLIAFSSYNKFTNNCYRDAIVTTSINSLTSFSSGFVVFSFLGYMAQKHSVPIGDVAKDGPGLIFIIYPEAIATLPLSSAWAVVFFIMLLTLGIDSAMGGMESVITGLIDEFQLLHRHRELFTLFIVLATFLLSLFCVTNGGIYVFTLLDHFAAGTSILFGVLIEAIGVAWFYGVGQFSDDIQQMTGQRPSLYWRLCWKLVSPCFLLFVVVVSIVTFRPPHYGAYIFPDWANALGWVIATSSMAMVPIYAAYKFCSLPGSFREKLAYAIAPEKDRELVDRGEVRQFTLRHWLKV
For orientation: Displacement assays read how much labelled ligand stays bound in the presence of the test substance.

Experiment [15] is described as follows: Displacement of radioligand from sodium channel site 2 assessed as 50% receptor inhibition at 10^-5 M. Put shortly:
as §1

A short description of experiment [16]: Displacement of radioligand from adrenergic beta1 receptor assessed as 50% receptor inhibition at 10^-5 M. The method, boiled down:
as §1

The target in experiment [17] is T4, 5-hydroxytryptamine receptor 1A (Homo sapiens, UniProt P08908).
T4 sequence (P08908 whole entry): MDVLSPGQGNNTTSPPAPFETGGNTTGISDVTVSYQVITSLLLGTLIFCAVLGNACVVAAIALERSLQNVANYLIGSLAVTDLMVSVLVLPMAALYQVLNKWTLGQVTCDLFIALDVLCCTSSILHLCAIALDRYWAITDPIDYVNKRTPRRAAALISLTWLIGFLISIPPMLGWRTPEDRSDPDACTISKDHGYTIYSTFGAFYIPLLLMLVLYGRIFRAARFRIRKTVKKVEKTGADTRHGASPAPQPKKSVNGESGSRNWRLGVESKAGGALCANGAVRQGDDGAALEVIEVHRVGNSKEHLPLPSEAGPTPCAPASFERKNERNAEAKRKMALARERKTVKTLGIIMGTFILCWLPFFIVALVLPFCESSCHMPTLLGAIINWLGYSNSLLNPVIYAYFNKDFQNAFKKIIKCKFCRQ
The experiment is described as follows: Displacement of [3H]8-OH-DPAT from human 5HT1A receptor expressed in HEK cells. It is filed as cell-based, HEK293. The method, boiled down: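 Assay used HEK-h5-HT1A cells with 0.5 nM [3H]8-OH-DPAT, and nonspecific binding defined by 1 μM dihydroergotamine. Ki came from standard competition conditions, as mean ± SEM of replicate assays.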

A short description of experiment [18]: Displacement of radioligand from dopamine D4.2 receptor assessed as 50% receptor inhibition at 10^-5 M. The method, boiled down: as §1

Sequence of Cannabinoid receptor 1 (Homo sapiens) (P21554 whole entry): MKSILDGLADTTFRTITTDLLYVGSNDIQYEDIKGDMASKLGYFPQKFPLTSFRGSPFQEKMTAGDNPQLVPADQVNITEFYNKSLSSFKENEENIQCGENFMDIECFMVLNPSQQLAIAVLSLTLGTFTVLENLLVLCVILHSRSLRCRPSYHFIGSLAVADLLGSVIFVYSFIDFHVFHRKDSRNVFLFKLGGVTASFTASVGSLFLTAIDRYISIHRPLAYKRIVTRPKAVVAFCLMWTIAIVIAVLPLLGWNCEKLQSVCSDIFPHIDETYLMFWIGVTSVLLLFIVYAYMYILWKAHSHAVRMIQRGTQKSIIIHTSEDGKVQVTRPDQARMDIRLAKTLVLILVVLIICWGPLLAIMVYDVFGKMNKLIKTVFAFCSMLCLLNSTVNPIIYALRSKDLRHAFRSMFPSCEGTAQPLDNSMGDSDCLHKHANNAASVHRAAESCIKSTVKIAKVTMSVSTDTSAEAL

As usually defined, the Ki is the dissociation constant of the complex between target and ligand, obtained from inhibition or displacement. `COc1cc2c(cc1OC)CN(CCCCn1cc(-c3ccc(F)cc3)c3ccccc31)CC2`: the inhibition result in [1], in experiment [2], in experiment [4], in experiment [5], in [7] and in [8] was “inactive” each time. In addition, in [13], the inhibition entry was “inactive”. For the same compound, the inhibition entry in experiment [3], in [6], in experiment [9], in experiment [10], in experiment [12] and in experiment [15] was “Active” each time. Further, the inhibition result in [16] and in [18] was “Active” each time. The Ki in experiment [11] was determined as 0.295 µM; in [14] it was 5 µM; in experiment [17] it was 1.51 µM.
